Calls of active or inactive are those of the source. The calls are words filed in the database; no cut-off is given here.
Columns and labels:
[1] = molecular target: D(4) dopamine receptor (Homo sapiens, UniProt P21917); test: Binding affinity to DRD4 (unknown origin) assessed as inhibition of ligand binding
[2] = molecular target: Muscarinic acetylcholine receptor M3 (Homo sapiens, UniProt P20309); test: Binding affinity to M3 receptor (unknown origin) assessed as inhibition of ligand binding
[3] = molecular target: D(3) dopamine receptor (Homo sapiens, UniProt P35462); test: Binding affinity to DRD3 (unknown origin) assessed as inhibition of ligand binding
[4] = Volume of distribution at steady state in Sprague-Dawley rat at 20 mg/kg, po mesured up to 24 hrs; format: ADME, organism-based; conditions: in vivo
[5] = molecular target: D(1B) dopamine receptor (Homo sapiens, UniProt P21918); test: Binding affinity to DRD5 (unknown origin) assessed as inhibition of ligand binding
[6] = molecular target: Beta-1 adrenergic receptor (Homo sapiens, UniProt P08588); test: Binding affinity to beta1 adrenergic receptor (unknown origin) assessed as inhibition of ligand binding
[7] = molecular target: 5-hydroxytryptamine receptor 3A (Homo sapiens, UniProt P46098); test: Binding affinity to 5-HT3 (unknown origin) assessed as inhibition of ligand binding
[8] = molecular target: 5-hydroxytryptamine receptor 5A (Homo sapiens, UniProt P47898); test: Binding affinity to 5-HT5A (unknown origin) assessed as inhibition of ligand binding
[9] = molecular target: Alpha-2A adrenergic receptor (Homo sapiens, UniProt P08913); test: Binding affinity to alpha2A receptor (unknown origin) assessed as inhibition of ligand binding
[10] = AUC (0 to infinity) in Sprague-Dawley rat at 20 mg/kg, po mesured up to 24 hrs; format: ADME, organism-based; set-up: route oral, dose 20 mg/kg, time <=24; conditions: in vivo
In short: (§1)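 Male Sprague-Dawley rats (200–250 g, n = 3/group), dosed IV 10 mg/kg or PO 20 mg/kg in 10% DMSO/90% HP-β-CD. Jugular blood into K2EDTA at 0.08 (IV only), 0.25, 0.5, 1, 2, 4, 8, 24 h; plasma by centrifugation at 4 °C, stored −20 °C. Non-compartmental analysis; Cmax read from profile, AUC by linear trapezoidal rule extrapolated to infinity; mean ± SEM.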

[11] = molecular target: Sodium-dependent dopamine transporter (Homo sapiens, UniProt Q01959); test: Binding affinity to DAT (unknown origin) assessed as inhibition of ligand binding
[12] = molecular target: Muscarinic acetylcholine receptor M1 (Homo sapiens, UniProt P11229); test: Binding affinity to M1 receptor (unknown origin) assessed as inhibition of ligand binding
[13] = molecular target: 5-hydroxytryptamine receptor 1A (Homo sapiens, UniProt P08908); test: Binding affinity to 5-HT1A (unknown origin) assessed as inhibition of ligand binding
[14] = Oral bioavailability in Sprague-Dawley rat at 20 mg/kg mesured up to 24 hrs; format: ADME, organism-based; conditions: in vivo
In short: (§2)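 Male Sprague Dawley rats, 200–250 g, n = 3 per group, were dosed at 10 mg/kg IV or 20 mg/kg PO in 10% DMSO/90% HP-β-CD. Jugular plasma was sampled from 0.08 (IV) or 0.25 (PO) to 24 h. Non-compartmental analysis gave t1/2 = 0.693/λ, AUC by linear trapezoid extrapolated to infinity, Vss after IV, and absolute F. Mean ± SEM.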

[15] = molecular target: Alpha-1B adrenergic receptor (Homo sapiens, UniProt P35368); test: Binding affinity to alpha1B receptor (unknown origin) assessed as inhibition of ligand binding
[16] = molecular target: Histamine H2 receptor (Homo sapiens, UniProt P25021); test: Binding affinity to HRH2 (unknown origin) assessed as inhibition of ligand binding
[17] = molecular target: D(1A) dopamine receptor (Homo sapiens, UniProt P21728); test: Binding affinity to DRD1 (unknown origin) assessed as inhibition of ligand binding
[18] = molecular target: Muscarinic acetylcholine receptor M4 (Homo sapiens, UniProt P08173); test: Binding affinity to M4 receptor (unknown origin) assessed as inhibition of ligand binding
[19] = system: Mus musculus; test: Antipsychotic-like activity in C57/BL6 mouse assessed as reduction in horizontal activity at 3 to 10 mg/kg, ip measured after 30 mins; format: functional, organism-based; conditions: dose mg/kg 3-10, time 30.0 min
In short: (§3)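 Naïve male C57/BL6 mice (24–31 g, ~60 days), handled and habituated to activity monitors beforehand; n = 12/dose (11 at 1 mg/kg after outlier exclusion). Vehicle or 0.3, 1, 3, 10 mg/kg IP, then automated horizontal activity monitored 30 min; amphetamine 3 mg/kg IP followed, with monitoring for 90 min. One-way ANOVA with Dunnett's comparisons vs vehicle; mean ± SEM; blinded dosing.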

[20] = molecular target: Beta-2 adrenergic receptor (Homo sapiens, UniProt P07550); test: Binding affinity to beta2 adrenergic receptor (unknown origin) assessed as inhibition of ligand binding
[21] = species: Homo sapiens; test: Binding affinity to GABAA receptor (unknown origin) assessed as inhibition of ligand binding at 10 uM relative to control
[22] = molecular target: Kappa-type opioid receptor (Homo sapiens, UniProt P41145); test: Binding affinity to KOR (unknown origin) assessed as inhibition of ligand binding
[23] = molecular target: 5-hydroxytryptamine receptor 1B (Homo sapiens, UniProt P28222); test: Binding affinity to 5-HT1B (unknown origin) assessed as inhibition of ligand binding
[24] = Cmax in Sprague-Dawley rat at 20 mg/kg, po mesured up to 24 hrs; format: ADME, organism-based; set-up: route oral, dose 20 mg/kg, time <=24; conditions: in vivo; in short: as §1
[25] = Clearance in Sprague-Dawley rat at 10 mg/kg, iv mesured up to 24 hrs; format: ADME, organism-based; conditions: in vivo; in short: as §1
[26] = Drug level in Sprague-Dawley rat plasma at 10 mg/kg, iv after 1 hr; format: ADME, organism-based
In short: (§4)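 Male Sprague Dawley rats, 200–250 g, n = 3, were given a single 10 mg/kg IV dose in 10% DMSO/90% HP-β-CD vehicle. Brain and jugular-vein plasma (K₂EDTA, centrifuged at 4 °C) were collected 0.25 and 1 h post-dose and stored at −20 °C. Drug concentration was measured in each and the brain/plasma ratio derived. Values are mean ± SEM of biological triplicates.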

[27] = molecular target: 5-hydroxytryptamine receptor 2A (Homo sapiens, UniProt P28223); test: Binding affinity to 5-HT2A (unknown origin) assessed as inhibition of ligand binding
[28] = molecular target: Voltage-gated inwardly rectifying potassium channel KCNH2 (Homo sapiens, UniProt Q12809); test: Binding affinity to human ERG assessed as inhibition of ligand binding
[29] = molecular target: 5-hydroxytryptamine receptor 7 (Homo sapiens, UniProt P34969); test: Binding affinity to 5-HT7A (unknown origin) assessed as inhibition of ligand binding
[30] = system: HEK293; test: Effect on cAMP levels in HEK293 cells at 0.1 nM to 10000 nM incubated for 15 mins by Glosensor cAMP assay; format: functional, cell-based; conditions: Homo sapiens, dose nM 0.1-10000, time […]
In short: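 HEK293 cells were transiently co-transfected with human GPR52 and the 22F Glosensor cAMP reporter. After 18 h they were seeded on poly-L-lysine, then equilibrated 2 h at room temperature in the dark in 1% Glosensor reagent/HBSS/20 mM HEPES. Cells were treated 15 min with a twelve-point series, and luminescence was read.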

[31] = molecular target: 5-hydroxytryptamine receptor 1E (Homo sapiens, UniProt P28566); test: Binding affinity to 5-HT1E (unknown origin) assessed as inhibition of ligand binding
[32] = molecular target: Histamine H1 receptor (Homo sapiens, UniProt P35367); test: Binding affinity to HRH1 (unknown origin) assessed as inhibition of ligand binding
[33] = molecular target: 5-hydroxytryptamine receptor 2B (Homo sapiens, UniProt P41595); test: Binding affinity to 5-HT2B (unknown origin) assessed as inhibition of ligand binding
[34] = molecular target: D(2) dopamine receptor (Homo sapiens, UniProt P14416); test: Binding affinity to DRD2 (unknown origin) assessed as inhibition of ligand binding
[35] = molecular target: Muscarinic acetylcholine receptor M5 (Homo sapiens, UniProt P08912); test: Binding affinity to M5 receptor (unknown origin) assessed as inhibition of ligand binding
[36] = Drug level in Sprague-Dawley rat brain at 10 mg/kg, iv after 1 hr; format: ADME, organism-based; conditions: read-out: Drug uptake; in short: as §4
[37] = molecular target: hERG (KCNH2) (Homo sapiens, UniProt Q12809); test: Binding affinity to human ERG assessed as inhibition of ligand binding at 10 uM relative to control
[38] = Binding affinity to GABAA receptor (unknown origin) assessed as inhibition of ligand binding; set-up: species or system Homo sapiens
[39] = AUC (0 to infinity) in Sprague-Dawley rat at 10 mg/kg, iv mesured up to 24 hrs; format: ADME, organism-based; set-up: route intravenous, dose 10 mg/kg, time <=24; conditions: in vivo; in short: as §1
[40] = molecular target: Muscarinic acetylcholine receptor M2 (Homo sapiens, UniProt P08172); test: Binding affinity to M2 receptor (unknown origin) assessed as inhibition of ligand binding
[41] = molecular target: 5-hydroxytryptamine receptor 6 (Homo sapiens, UniProt P50406); test: Binding affinity to 5-HT6 (unknown origin) assessed as inhibition of ligand binding
[42] = molecular target: Alpha-1A adrenergic receptor (Homo sapiens, UniProt P35348); test: Binding affinity to alpha1A receptor (unknown origin) assessed as inhibition of ligand binding
[43] = molecular target: Mu-type opioid receptor (Homo sapiens, UniProt P35372); test: Binding affinity to MOR (unknown origin) assessed as inhibition of ligand binding
[44] = Cmax in Sprague-Dawley rat at 10 mg/kg, iv mesured up to 24 hrs; format: ADME, organism-based; set-up: route intravenous, dose 10 mg/kg, time <=24; conditions: in vivo; in short: as §1
[45] = Ratio of drug level in brain to plasma of Sprague-Dawley rat at 10 mg/kg, iv after 1 hr; format: ADME, organism-based; in short: as §4
[46] = molecular target: 5-hydroxytryptamine receptor 2C (Homo sapiens) (UniProt P28335); test: Binding affinity to 5-HT2C (unknown origin) assessed as inhibition of ligand binding at 10 uM relative to control
[47] = system: Mus musculus; test: Antipsychotic-like activity in C57/BL6 mouse assessed as reduction in amphetamine-evoked hyperactivity by measuring horizontal activity at 0.3 to 10 mg/kg, ip dosed 30 mins before amphetamine challenge and measured for 90 mins; format: functional, organism-based; conditions: dose mg/kg 0.3-10, time […]; in short: as §3
[48] = Volume of distribution at steady state in Sprague-Dawley rat at 10 mg/kg, iv mesured up to 24 hrs; format: ADME, organism-based; conditions: in vivo; in short: as §2
[49] = molecular target: 5-hydroxytryptamine receptor 1D (Homo sapiens, UniProt P28221); test: Binding affinity to 5-HT1D (unknown origin) assessed as inhibition of ligand binding

5-hydroxytryptamine receptor 1E, sequence (P28566 whole entry): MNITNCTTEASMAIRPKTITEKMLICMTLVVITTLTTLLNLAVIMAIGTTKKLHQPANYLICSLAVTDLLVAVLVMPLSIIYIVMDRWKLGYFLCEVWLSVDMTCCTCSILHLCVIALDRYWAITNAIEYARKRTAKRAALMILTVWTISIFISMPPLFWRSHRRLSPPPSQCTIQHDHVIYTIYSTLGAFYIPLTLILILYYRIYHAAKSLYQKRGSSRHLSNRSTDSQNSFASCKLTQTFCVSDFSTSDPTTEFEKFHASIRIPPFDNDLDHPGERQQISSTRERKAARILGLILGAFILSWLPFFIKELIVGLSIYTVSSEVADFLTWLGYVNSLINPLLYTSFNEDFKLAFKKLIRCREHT
D(2) dopamine receptor, sequence (P14416 whole entry): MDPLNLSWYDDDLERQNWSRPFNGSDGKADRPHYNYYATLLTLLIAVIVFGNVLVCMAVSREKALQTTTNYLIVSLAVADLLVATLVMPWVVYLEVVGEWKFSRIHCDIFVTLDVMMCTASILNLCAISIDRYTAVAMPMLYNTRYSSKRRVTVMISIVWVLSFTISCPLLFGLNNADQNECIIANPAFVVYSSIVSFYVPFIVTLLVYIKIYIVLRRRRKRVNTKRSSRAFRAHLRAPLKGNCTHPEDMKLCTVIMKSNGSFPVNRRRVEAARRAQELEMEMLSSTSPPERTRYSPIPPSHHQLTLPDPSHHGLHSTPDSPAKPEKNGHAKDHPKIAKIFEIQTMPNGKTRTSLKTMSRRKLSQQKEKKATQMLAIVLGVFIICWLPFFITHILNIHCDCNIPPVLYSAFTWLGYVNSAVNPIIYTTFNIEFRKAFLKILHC
Kappa-type opioid receptor, sequence (P41145 whole entry): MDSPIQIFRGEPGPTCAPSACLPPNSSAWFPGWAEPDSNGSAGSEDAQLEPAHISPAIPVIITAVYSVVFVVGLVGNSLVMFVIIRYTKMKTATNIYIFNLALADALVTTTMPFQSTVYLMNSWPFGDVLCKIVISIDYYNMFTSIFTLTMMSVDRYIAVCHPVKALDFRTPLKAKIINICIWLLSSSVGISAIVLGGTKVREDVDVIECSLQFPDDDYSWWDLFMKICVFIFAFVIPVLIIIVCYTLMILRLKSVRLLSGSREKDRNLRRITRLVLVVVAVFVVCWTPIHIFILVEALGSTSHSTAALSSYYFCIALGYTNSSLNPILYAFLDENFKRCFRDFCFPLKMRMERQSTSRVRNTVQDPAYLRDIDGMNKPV
Muscarinic acetylcholine receptor M1, sequence (P11229 whole entry): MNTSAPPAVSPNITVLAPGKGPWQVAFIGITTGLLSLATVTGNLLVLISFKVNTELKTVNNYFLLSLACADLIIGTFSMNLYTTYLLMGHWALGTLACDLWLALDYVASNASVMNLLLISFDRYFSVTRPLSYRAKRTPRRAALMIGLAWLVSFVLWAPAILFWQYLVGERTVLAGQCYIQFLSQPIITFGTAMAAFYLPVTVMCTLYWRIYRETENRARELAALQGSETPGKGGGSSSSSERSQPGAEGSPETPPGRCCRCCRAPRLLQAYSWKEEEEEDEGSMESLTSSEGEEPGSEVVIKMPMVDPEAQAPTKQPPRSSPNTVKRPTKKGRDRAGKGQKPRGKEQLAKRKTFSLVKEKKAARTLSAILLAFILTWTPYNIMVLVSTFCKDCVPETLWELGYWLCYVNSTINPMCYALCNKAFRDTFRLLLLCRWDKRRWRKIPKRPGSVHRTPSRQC
5-hydroxytryptamine receptor 6, sequence (P50406 whole entry): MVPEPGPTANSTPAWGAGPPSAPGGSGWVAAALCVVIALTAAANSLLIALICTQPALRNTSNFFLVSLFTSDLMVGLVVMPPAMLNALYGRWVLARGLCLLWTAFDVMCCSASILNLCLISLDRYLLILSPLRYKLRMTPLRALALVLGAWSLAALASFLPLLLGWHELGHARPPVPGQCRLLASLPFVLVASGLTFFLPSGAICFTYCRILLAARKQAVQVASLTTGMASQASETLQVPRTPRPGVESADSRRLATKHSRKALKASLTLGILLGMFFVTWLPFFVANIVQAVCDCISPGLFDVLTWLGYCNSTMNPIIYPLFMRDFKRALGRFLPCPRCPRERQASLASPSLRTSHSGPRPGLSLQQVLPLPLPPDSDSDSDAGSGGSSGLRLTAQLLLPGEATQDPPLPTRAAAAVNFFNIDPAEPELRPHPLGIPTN
Sodium-dependent dopamine transporter, sequence (Q01959 whole entry): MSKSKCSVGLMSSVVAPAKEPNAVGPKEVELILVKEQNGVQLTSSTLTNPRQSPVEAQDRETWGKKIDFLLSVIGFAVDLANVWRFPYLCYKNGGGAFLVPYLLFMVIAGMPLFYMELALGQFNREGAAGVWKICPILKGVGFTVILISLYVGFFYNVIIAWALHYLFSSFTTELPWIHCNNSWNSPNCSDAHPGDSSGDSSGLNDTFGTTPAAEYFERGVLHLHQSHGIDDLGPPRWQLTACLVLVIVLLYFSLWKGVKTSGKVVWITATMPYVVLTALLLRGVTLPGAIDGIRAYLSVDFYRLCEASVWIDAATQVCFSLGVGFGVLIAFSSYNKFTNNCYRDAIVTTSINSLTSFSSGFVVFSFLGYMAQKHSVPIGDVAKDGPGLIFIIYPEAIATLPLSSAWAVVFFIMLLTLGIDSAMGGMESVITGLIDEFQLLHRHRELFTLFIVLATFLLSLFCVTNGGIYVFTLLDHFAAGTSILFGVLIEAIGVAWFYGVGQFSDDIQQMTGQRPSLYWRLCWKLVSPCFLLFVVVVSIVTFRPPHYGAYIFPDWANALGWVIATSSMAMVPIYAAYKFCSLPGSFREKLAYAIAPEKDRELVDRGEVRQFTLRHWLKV
D(1B) dopamine receptor, sequence (P21918 whole entry): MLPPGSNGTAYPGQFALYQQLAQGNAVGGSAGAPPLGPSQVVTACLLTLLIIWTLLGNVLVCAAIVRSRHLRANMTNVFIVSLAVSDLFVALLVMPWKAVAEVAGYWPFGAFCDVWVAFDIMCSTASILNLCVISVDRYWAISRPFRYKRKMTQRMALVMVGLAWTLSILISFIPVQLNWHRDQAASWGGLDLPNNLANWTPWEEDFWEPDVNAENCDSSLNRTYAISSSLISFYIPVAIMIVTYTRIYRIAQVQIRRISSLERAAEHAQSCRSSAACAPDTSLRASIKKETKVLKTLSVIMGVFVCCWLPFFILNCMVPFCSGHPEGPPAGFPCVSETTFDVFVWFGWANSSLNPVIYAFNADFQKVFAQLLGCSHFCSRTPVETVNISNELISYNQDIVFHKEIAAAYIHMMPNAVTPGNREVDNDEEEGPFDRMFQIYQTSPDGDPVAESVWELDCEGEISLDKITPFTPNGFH
5-hydroxytryptamine receptor 7, sequence (P34969 whole entry): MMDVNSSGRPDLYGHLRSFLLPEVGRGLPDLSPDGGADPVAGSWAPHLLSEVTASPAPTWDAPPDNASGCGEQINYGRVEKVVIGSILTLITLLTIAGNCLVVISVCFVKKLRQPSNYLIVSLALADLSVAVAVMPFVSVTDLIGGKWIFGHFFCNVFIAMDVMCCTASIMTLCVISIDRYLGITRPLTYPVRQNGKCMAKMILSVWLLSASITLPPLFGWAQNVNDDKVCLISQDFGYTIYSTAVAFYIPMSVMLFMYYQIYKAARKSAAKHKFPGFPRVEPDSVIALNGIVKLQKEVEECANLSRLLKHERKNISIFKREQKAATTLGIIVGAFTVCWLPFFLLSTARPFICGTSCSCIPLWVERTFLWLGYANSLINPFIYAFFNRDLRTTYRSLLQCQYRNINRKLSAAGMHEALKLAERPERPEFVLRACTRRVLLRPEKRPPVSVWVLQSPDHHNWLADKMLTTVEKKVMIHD
D(1A) dopamine receptor, sequence (P21728 whole entry): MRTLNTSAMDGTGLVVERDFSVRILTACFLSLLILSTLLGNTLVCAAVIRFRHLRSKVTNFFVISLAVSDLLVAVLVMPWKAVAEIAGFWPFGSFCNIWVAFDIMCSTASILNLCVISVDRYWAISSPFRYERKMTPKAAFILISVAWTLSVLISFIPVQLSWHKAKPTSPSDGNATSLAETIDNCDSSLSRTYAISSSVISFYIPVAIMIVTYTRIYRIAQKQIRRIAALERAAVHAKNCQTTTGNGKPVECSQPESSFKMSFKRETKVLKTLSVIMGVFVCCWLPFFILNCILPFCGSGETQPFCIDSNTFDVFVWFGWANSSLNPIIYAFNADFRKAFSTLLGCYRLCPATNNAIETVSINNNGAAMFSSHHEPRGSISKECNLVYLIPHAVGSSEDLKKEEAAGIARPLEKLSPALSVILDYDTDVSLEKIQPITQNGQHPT
5-hydroxytryptamine receptor 1A, sequence (P08908 whole entry): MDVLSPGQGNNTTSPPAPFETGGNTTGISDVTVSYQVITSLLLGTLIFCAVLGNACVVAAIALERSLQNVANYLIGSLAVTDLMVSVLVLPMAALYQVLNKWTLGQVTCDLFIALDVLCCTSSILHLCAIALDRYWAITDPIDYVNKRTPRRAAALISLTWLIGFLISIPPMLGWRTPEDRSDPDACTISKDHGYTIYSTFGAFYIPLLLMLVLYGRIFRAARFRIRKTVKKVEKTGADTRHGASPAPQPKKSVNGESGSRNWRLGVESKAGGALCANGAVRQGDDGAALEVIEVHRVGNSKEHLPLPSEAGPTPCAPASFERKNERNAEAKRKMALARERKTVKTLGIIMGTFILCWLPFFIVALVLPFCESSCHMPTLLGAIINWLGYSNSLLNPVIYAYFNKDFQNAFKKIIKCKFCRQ
5-hydroxytryptamine receptor 5A, sequence (P47898 whole entry): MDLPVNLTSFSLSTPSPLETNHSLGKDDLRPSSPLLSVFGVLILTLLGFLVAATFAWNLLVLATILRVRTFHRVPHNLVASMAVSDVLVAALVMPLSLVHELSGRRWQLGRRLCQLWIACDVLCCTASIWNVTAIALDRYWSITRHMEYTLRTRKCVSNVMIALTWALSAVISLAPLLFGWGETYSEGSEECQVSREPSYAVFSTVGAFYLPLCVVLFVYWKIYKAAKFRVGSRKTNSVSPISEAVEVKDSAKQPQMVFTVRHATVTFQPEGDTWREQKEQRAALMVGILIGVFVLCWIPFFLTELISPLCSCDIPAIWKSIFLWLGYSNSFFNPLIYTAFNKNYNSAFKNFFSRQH

With `O=C(NCCO)c1cccc2c1CCN2c1cc(Cc2cc(F)cc(C(F)(F)F)c2)ncn1` the Ki [1] was “Not Active”, the Ki [2] was “Not Active” and the Ki [3] was “Not Active”. For the same compound, the Vdss [4] was 5.5 L/kg, the Ki [5] was “Not Active” and the Ki [6] was “Not Active”. For the same compound, the Ki [7] was “Not Active”, the Ki [8] was “Not Active” and the Ki [9] was “Not Active”. For the same compound, the AUC [10] was 13749 ng·h/mL, the Ki [11] was “Not Active” and the Ki [12] was “Not Active”. For the same compound, the Ki [13] was “Not Active”, the bioavailability [14] was 76% and the Ki [15] was “Not Active”. For the same compound, the Ki [16] was “Not Active”, the Ki [17] was “Not Active” and the Ki [18] was “Not Active”. For the same compound, the Activity [19] was “Active”, the Ki [20] was “Not Active” and the inhibition [21] was 5.98%. For the same compound, the Ki [22] was “Not Active”, the Ki [23] was “Not Active” and the Cmax [24] was 3407 ng/mL. For the same compound, the CL [25] was 18.3 mL/min/kg, the concentration at 1 h [26] was 2590 ng/g and the Ki [27] was “Not Active”. For the same compound, the Ki [28] was “Not Active”, the Ki [29] was “Not Active” and the Activity [30] was “inactive”. For the same compound, the Ki [31] was “Not Active”, the Ki [32] was “Not Active” and the Ki [33] was “Not Active”. The Ki [34] was “Not Active”, the Ki [35] was “Not Active” and the concentration at 1 h [36] was 1010 ng/g. For the same compound, the inhibition at 10 µM [37] was 11%, the Ki [38] was “Not Active” and the AUC [39] was 9030 ng·h/mL. The Ki [40] was “Not Active”, the Ki [41] was “Not Active” and the Ki [42] was “Not Active”. For the same compound, the Ki [43] was “Not Active”, the Cmax [44] was 6726 ng/mL and the BPR [45] was 0.39. For the same compound, the inhibition [46] was 52.6%, the Activity [47] was “Dose-dependent effect” and the Vdss [48] was 1.5 L/kg. The Ki [49] was “Not Active”.
